Experimental data published in the RNAGym collection of RNA variant scans (doi:10.1126/science.aae0568).
This sample holds only a part of the variants without activity.

B1: tRNA (parent)
chain: GUUCCGUUGGCGUAAUGGUAACGCGUCUCCCUCCUAAGGAGAAGACUGCGGGUUCGAGUCCCGUACGGAACG

Variants of: B1
Experiment: yeast fitness relative to wild type (ratio to wild type); higher = fitter; tRNA-Arg(CCU), competitive growth, 37 C, YPD
Method in brief: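 The tRNA-Arg(CCU) gene variants were made by chemical synthesis with a 3% per-site mutation rate at 69 sites and inserted at the native genomic locus of Saccharomyces cerevisiae. After pooling, the strains were competed in YPD at 37°C for 24 hours in six parallel replicates. Gene amplicons from the start population and each end population were read by 100-nucleotide paired-end sequencing, and Darwinian fitness relative to wild type was taken from genotype frequency changes. Genotypes needed ≥ 100 starting reads, and estimates < 0.5 were set to 0.5.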
In the case of G6A A15G C30A A57G, the yeast fitness is reported as at most 0.5.
For G6A A14U C61A, the yeast fitness was at most 0.5.
Variant C5U U7G has a yeast fitness of 0.894.
Work on C5U U7A yielded a yeast fitness of 0.772.
For C5U U7C, the yeast fitness was 0.92.
In the case of C5U U13G C22A C29U C31A U59A C62U, the yeast fitness is reported as at most 0.5.
G6A A36U G56A C66U gave a yeast fitness of at most 0.5.
With C5U U13G C33A A37C G52C the yeast fitness was at most 0.5.
C5U U19C C22U gave a yeast fitness of 0.721.
In the case of C5U U8A U59G, the yeast fitness is reported as at most 0.5.
In the case of G6A A14U G23U, the yeast fitness is reported as at most 0.5.
C5U U7C G10A C34A G63A showed a yeast fitness of at most 0.5.
With G6A A21C U47A A70G the yeast fitness was at most 0.5.
In the case of G6A A20U A42G, the yeast fitness is reported as at most 0.5.
Variant C5U U16C A40G A43G G67C has a yeast fitness of at most 0.5.
In the case of C5U U28A G67A, the yeast fitness is reported as 0.545.
With G6A A15G U54C the yeast fitness was at most 0.5.
In the case of C5U U7G A45G A70C, the yeast fitness is reported as at most 0.5.
Variant G6A A14G A36G A45U has a yeast fitness of 0.574.
G6A A21C C34U C49U C55G C62U gave a yeast fitness of at most 0.5.
In the case of C5U U32G C33G C55U, the yeast fitness is reported as 0.621.
In the case of G6A A37C A65C A70C, the yeast fitness is reported as at most 0.5.
Work on C5U U7A G39C C49U yielded a yeast fitness of at most 0.5.
C5U U13A C27G gave a yeast fitness of 0.557.
Variant C5U U54A A69U has a yeast fitness of at most 0.5.
G6A A36U C61G gave a yeast fitness of 0.646.
Variant C5U U32G has a yeast fitness of 0.669.
Work on C5U U32A yielded a yeast fitness of 0.789.
Work on C5U U7A U26A G39C yielded a yeast fitness of at most 0.5.
In the case of C5U U7G A14C C29G, the yeast fitness is reported as at most 0.5.
C5U U16A G38A A42G showed a yeast fitness of at most 0.5.
In the case of G6A A14C A37U U54A, the yeast fitness is reported as at most 0.5.
With C5U U19G C46U A69C the yeast fitness was at most 0.5.
C5U G68C gave a yeast fitness of 0.842.
Work on C5U G68A yielded a yeast fitness of 0.969.
For C5U G68U, the yeast fitness was 0.88.
Work on C5U U13A C62A yielded a yeast fitness of 0.546.
In the case of C5U U47C A57U G67C, the yeast fitness is reported as at most 0.5.
With C5U U28G C49A the yeast fitness was at most 0.5.
C5U U59G C61G showed a yeast fitness of 0.606.
G6A A20G C30U C55U gave a yeast fitness of at most 0.5.
With G6A A15C A20U C61G the yeast fitness was 0.565.
Work on C5U U16G G51C A57C yielded a yeast fitness of at most 0.5.
C5U U7C C30A A42C A65U A69U showed a yeast fitness of at most 0.5.
C5U U8A C46A showed a yeast fitness of at most 0.5.
In the case of C5U G67A, the yeast fitness is reported as 0.923.
Work on C5U G67U yielded a yeast fitness of 0.735.
Work on C5U G67C yielded a yeast fitness of 0.913.
C5U G58A showed a yeast fitness of 0.88.
C5U G58C gave a yeast fitness of 1.
With G6A A14U C29A C49A the yeast fitness was at most 0.5.
Work on C5U U32C A45G C46A yielded a yeast fitness of 0.602.
G6A A20C C27U showed a yeast fitness of 0.663.
Work on G6A A14U C30U A69U yielded a yeast fitness of at most 0.5.
Variant G6A A21C has a yeast fitness of 0.84.
Work on G6A A21U yielded a yeast fitness of 0.659.
Work on C5U U13G yielded a yeast fitness of 1.02.
For C5U G56C A65U A70G, the yeast fitness was at most 0.5.
Work on C5U U7A U28A yielded a yeast fitness of 0.573.
G6A A15C A36C A42U C55G C61U showed a yeast fitness of at most 0.5.
Variant C5U U26C A70U has a yeast fitness of 0.723.
G6A A14U G48A showed a yeast fitness of 0.547.
Variant C5U U8C A43U C66U has a yeast fitness of at most 0.5.
Work on C5U U16A C46A yielded a yeast fitness of 1.07.
In the case of G6A A14U C33G, the yeast fitness is reported as at most 0.5.
For C5U U26G C49G, the yeast fitness was at most 0.5.
C5U U7A U28A C49U gave a yeast fitness of at most 0.5.
With C5U U13G A15C the yeast fitness was 0.509.
For C5U U13G A15U, the yeast fitness was at most 0.5.
For C5U U16A G23A C49U, the yeast fitness was at most 0.5.
With C5U U7C G38A A45G G48A G67A the yeast fitness was at most 0.5.
With C5U U19C C34U A70C the yeast fitness was at most 0.5.
With C5U U8A A57U the yeast fitness was at most 0.5.
G6A A21C C62U gave a yeast fitness of at most 0.5.
Variant G6A A20G A37G G50A has a yeast fitness of at most 0.5.
Variant C5U U26A C66U has a yeast fitness of 0.792.
For G6A A20C C55A, the yeast fitness was 0.583.
With G6A A20C C55U the yeast fitness was 0.568.
Variant G6A A15G C30A G67A has a yeast fitness of at most 0.5.
Work on C5U U26A A65U G68U yielded a yeast fitness of 0.548.
C5U U13A G18C C30G A37U C46U showed a yeast fitness of at most 0.5.
C5U U28G A45C gave a yeast fitness of 0.592.
Variant C5U U16A C46A G68A has a yeast fitness of 0.625.
In the case of C5U U7G C30A, the yeast fitness is reported as 0.93.
For G6A A15C A20U G68A, the yeast fitness was at most 0.5.
C5U U26A A43U showed a yeast fitness of 0.715.
Variant C5U U59C has a yeast fitness of 0.946.
C5U U59A gave a yeast fitness of 0.886.
In the case of C5U U16C A69C, the yeast fitness is reported as 0.671.
With G6A A14U A21U G25C C60U C61A C62G the yeast fitness was at most 0.5.
C5U U19G A21U C29G C61G gave a yeast fitness of at most 0.5.
C5U U26A U54C showed a yeast fitness of 0.644.
C5U U8C A20G C30A C61U showed a yeast fitness of 0.544.
G6A A20U U26G C62U showed a yeast fitness of at most 0.5.
Work on G6A A21G C46A U54C yielded a yeast fitness of at most 0.5.
Work on G6A A14C A37U A57C G67U yielded a yeast fitness of at most 0.5.
C5U U13C A15C showed a yeast fitness of at most 0.5.
In the case of C5U U13C U26A, the yeast fitness is reported as 0.722.
C5U U28G A45C C66U showed a yeast fitness of 0.599.
Work on G6A A15G U26A C30G C46U yielded a yeast fitness of 0.661.
Variant G6A A20C C61A has a yeast fitness of at most 0.5.
G6A A20C C61U showed a yeast fitness of 0.663.
G6A A15G C30U A69U gave a yeast fitness of at most 0.5.
C5U U32C A37C C60U G67A showed a yeast fitness of 0.572.
For C5U U16C A20G A40G A43G G67C, the yeast fitness was at most 0.5.
For C5U U8G, the yeast fitness was 0.64.
Work on C5U U8C yielded a yeast fitness of 1.07.
Variant C5U U13G A57C has a yeast fitness of 0.755.
C5U U16C C29A showed a yeast fitness of 0.522.
Work on G6A A15C G23U yielded a yeast fitness of at most 0.5.
For C5U U28C C29G C49U, the yeast fitness was at most 0.5.
C5U U54C gave a yeast fitness of 0.805.
C5U U54G gave a yeast fitness of 0.647.
In the case of C5U U54A, the yeast fitness is reported as 0.699.
In the case of C5U U26C G50C G51C G56C G67A, the yeast fitness is reported as at most 0.5.
Variant C5U U7C A40U G63C has a yeast fitness of at most 0.5.
For C5U G52A A65U, the yeast fitness was at most 0.5.
In the case of C5U U47G, the yeast fitness is reported as 0.615.
Work on C5U U28A C62G yielded a yeast fitness of at most 0.5.
Work on G6A A14G G18A A42C yielded a yeast fitness of 0.618.
G6A A21U C33U showed a yeast fitness of 0.525.
For C5U U13C C24G U26C A36C C55G A57U C62U, the yeast fitness was at most 0.5.
C5U U8C A14C showed a yeast fitness of at most 0.5.
For C5U U26A C60G A70G, the yeast fitness was at most 0.5.
For G6A A20U C62G C66G, the yeast fitness was at most 0.5.
In the case of G6A A15C C27A A37G A43G, the yeast fitness is reported as at most 0.5.
In the case of C5U G56C, the yeast fitness is reported as 0.651.
Variant C5U G56A has a yeast fitness of 0.937.
Work on G6A A37G G51C C61U yielded a yeast fitness of 0.528.
In the case of G6A A15C C29A C66U, the yeast fitness is reported as at most 0.5.
With C5U U7A A36U the yeast fitness was at most 0.5.
With G6A A36G C60G C66U the yeast fitness was at most 0.5.
For C5U U8A A69C, the yeast fitness was at most 0.5.
Work on G6A A14G G48C yielded a yeast fitness of at most 0.5.
C5U U16G A65C showed a yeast fitness of 0.612.
With C5U U35C A36U G38A C46A U54C G68C the yeast fitness was at most 0.5.
With C5U U8C A43U the yeast fitness was 0.703.
In the case of G6A A21G A43U A70G, the yeast fitness is reported as at most 0.5.
G6A A36G A45C showed a yeast fitness of 0.751.
With G6A A14C A40U A43G G48A the yeast fitness was 0.607.
With C5U U19G C46A C55G the yeast fitness was at most 0.5.
With C5U U16C A36G the yeast fitness was 0.73.
With C5U U35C A45U C61G the yeast fitness was at most 0.5.
In the case of C5U U19G, the yeast fitness is reported as 1.
C5U U19A gave a yeast fitness of 0.906.
Work on G6A A21C U28A yielded a yeast fitness of at most 0.5.
In the case of G6A A20C A65U, the yeast fitness is reported as 0.699.
With G6A A20C A65G the yeast fitness was 0.672.
Work on G6A A36G G48A yielded a yeast fitness of 0.59.
G6A A14U C66U showed a yeast fitness of at most 0.5.
Variant C5U U7G A57U has a yeast fitness of at most 0.5.
Work on C5U U47A C49U A69U yielded a yeast fitness of at most 0.5.
Work on G6A A14C A20G A42U G56A G63C yielded a yeast fitness of at most 0.5.
Variant C5U U16G A57G C62G C66U has a yeast fitness of at most 0.5.
G6A A21C C33G A45C G50C gave a yeast fitness of 0.515.
With G6A A14G C33A the yeast fitness was at most 0.5.
C5U G63C gave a yeast fitness of 0.664.
C5U G63A gave a yeast fitness of 0.828.
In the case of C5U U35C A36U G38A C46A U54C, the yeast fitness is reported as 0.556.
For C5U U8C C11G A15U C49U G51A G63A, the yeast fitness was at most 0.5.
Variant C5U U16G G58C has a yeast fitness of 0.576.
C5U G58C G68A gave a yeast fitness of 0.513.
For G6A A21U C33U A57U U59C, the yeast fitness was at most 0.5.
G6A A37G G68A A69G showed a yeast fitness of 0.545.
For G6A A14G G17C, the yeast fitness was at most 0.5.
Work on G6A A14G A15G A20C U64A G67A yielded a yeast fitness of at most 0.5.
For C5U G56A A65G C66U, the yeast fitness was 0.671.
